Data published in ChEMBL document CHEMBL1140227, “Histone deacetylase inhibitors through click chemistry” (J Med Chem, 2008).

Tests used:
Format in all cases: functional
[1] = test system: HCT-15; experiment: Growth inhibition of human HCT15 cells at 10 uM relative to control; settings: values are per cent of control
How it was run: (§1)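 Single-dose preliminary screen in the NCI human cancer cell line panel, run by the NIH. Percent inhibition of cell line growth was calculated by comparison with untreated samples.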

[2] = Growth inhibition of human Hs 578T cells at 10 uM relative to control; settings: values are per cent of control; how it was run: as §1
[3] = test system: MCF7; experiment: Growth inhibition of human MCF7 cells at 10 uM relative to control; settings: values are per cent of control; how it was run: as §1
[4] = test system: KM12; experiment: Growth inhibition of human KM12 cells at 10 uM relative to control; settings: values are per cent of control; how it was run: as §1
[5] = test system: EKVX; experiment: Growth inhibition of human EKVX cells at 10 uM relative to control; settings: values are per cent of control; how it was run: as §1
[6] = test system: SK-MEL-5; experiment: Growth inhibition of human SK-MEL-5 cells at 10 uM relative to control; settings: values are per cent of control; how it was run: as §1
[7] = test system: NCI-H226; experiment: Growth inhibition of human NCI-H226 cells at 10 uM relative to control; settings: values are per cent of control; how it was run: as §1
[8] = test system: BT-549; experiment: Growth inhibition of human BT549 cells at 10 uM relative to control; settings: values are per cent of control; how it was run: as §1
[9] = test system: SNB-19; experiment: Growth inhibition of human SNB19 cells at 10 uM relative to control; settings: values are per cent of control; how it was run: as §1
[10] = Growth inhibition of human RPMI8266 cells at 10 uM relative to control; settings: values are per cent of control; how it was run: as §1
[11] = test system: MDA-MB-468; experiment: Growth inhibition of human MDA-MB-468 cells at 10 uM relative to control; settings: values are per cent of control; how it was run: as §1
[12] = test system: MDA-MB-231; experiment: Growth inhibition of human MDA-MB-231 cells at 10 uM relative to control; settings: values are per cent of control; how it was run: as §1
[13] = test system: OVCAR-5; experiment: Growth inhibition of human OVCAR5 cells at 10 uM relative to control; settings: values are per cent of control; how it was run: as §1
[14] = test system: SK-OV-3; experiment: Growth inhibition of human SKOV3 cells at 10 uM relative to control; settings: values are per cent of control; how it was run: as §1
[15] = test system: NCI-H322M; experiment: Growth inhibition of human NCI-H322M cells at 10 uM relative to control; settings: values are per cent of control; how it was run: as §1
[16] = test system: IGROV-1; experiment: Growth inhibition of human IGROV1 cells at 10 uM relative to control; settings: values are per cent of control; how it was run: as §1
[17] = test system: CCRF-CEM; experiment: Growth inhibition of human CCRF-CEM cells at 10 uM relative to control; settings: values are per cent of control; how it was run: as §1
[18] = test system: HT-29; experiment: Growth inhibition of human HT-29 cells at 10 uM relative to control; settings: values are per cent of control; how it was run: as §1
[19] = test system: OVCAR-3; experiment: Growth inhibition of human OVCAR-3 cells at 10 uM relative to control; settings: values are per cent of control; how it was run: as §1
[20] = test system: M14; experiment: Growth inhibition of human M14 cells at 10 uM relative to control; settings: values are per cent of control; how it was run: as §1
[21] = test system: SK-MEL-2; experiment: Growth inhibition of human SK-MEL-2 cells at 10 uM relative to control; settings: values are per cent of control; how it was run: as §1
[22] = test system: UO-31; experiment: Growth inhibition of human UO31 cells at 10 uM relative to control; settings: values are per cent of control
How it was run: (§2)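 Single-dose NCI human tumour cell line screen, run by the NIH. Percent inhibition of cell line growth was calculated by comparison with untreated samples.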

[23] = test system: NCI-H23; experiment: Growth inhibition of human NCI-H23 cells at 10 uM relative to control; settings: values are per cent of control; how it was run: as §1
[24] = test system: A549; experiment: Growth inhibition of human A549 cells at 10 uM relative to control; settings: values are per cent of control; how it was run: as §1
[25] = test system: HL-60(TB); experiment: Growth inhibition of human HL-60(TB) cells at 10 uM relative to control; settings: read-out: INH
How it was run: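 Single-dose cell line screen run by the NCI (NIH) in its human cancer cell line panel, which includes the leukemia line HL-60(TB). Percent growth inhibition was calculated by comparison with untreated samples.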

[26] = test system: COLO 205; experiment: Growth inhibition of human COLO205 cells at 10 uM relative to control; settings: values are per cent of control; how it was run: as §1
[27] = test system: HCC 2998; experiment: Growth inhibition of human HCC2998 cells at 10 uM relative to control; settings: values are per cent of control; how it was run: as §1
[28] = test system: SF-539; experiment: Growth inhibition of human SF539 cells at 10 uM relative to control; settings: values are per cent of control; how it was run: as §1
[29] = test system: SW-620; experiment: Growth inhibition of human SW620 cells at 10 uM relative to control; settings: values are per cent of control; how it was run: as §2
[30] = test system: MDA-MB-435; experiment: Growth inhibition of human MDA-MB-435 cells at 10 uM relative to control; settings: values are per cent of control; how it was run: as §1
[31] = test system: HOP-62; experiment: Growth inhibition of human HOP62 cells at 10 uM relative to control; settings: values are per cent of control; how it was run: as §1
[32] = test system: A498; experiment: Growth inhibition of human A498 cells at 10 uM relative to control; settings: values are per cent of control; how it was run: as §1
[33] = test system: DU-145; experiment: Growth inhibition of human DU145 cells at 10 uM relative to control; settings: values are per cent of control; how it was run: as §1
[34] = test system: OVCAR-8; experiment: Growth inhibition of human OVCAR8 cells at 10 uM relative to control; settings: values are per cent of control; how it was run: as §1
[35] = test system: 786-0; experiment: Growth inhibition of human 786-0 cells at 10 uM relative to control; settings: values are per cent of control; how it was run: as §1
[36] = test system: UACC-257; experiment: Growth inhibition of human UACC257 cells at 10 uM relative to control; settings: values are per cent of control; how it was run: as §2
[37] = test system: TK-10; experiment: Growth inhibition of human TK10 cells at 10 uM relative to control; settings: values are per cent of control; how it was run: as §2
[38] = test system: UACC-62; experiment: Growth inhibition of human UACC62 cells at 10 uM relative to control; settings: values are per cent of control; how it was run: as §2
[39] = test system: SF-268; experiment: Growth inhibition of human SF268 cells at 10 uM relative to control; settings: values are per cent of control; how it was run: as §1
[40] = test system: ACHN; experiment: Growth inhibition of human ACHN cells at 10 uM relative to control; settings: values are per cent of control; how it was run: as §1
[41] = test system: T47D; experiment: Growth inhibition of human T47D cells at 10 uM relative to control; settings: values are per cent of control; how it was run: as §2
[42] = test system: Malme-3M; experiment: Growth inhibition of human MALME-3M cells at 10 uM relative to control; settings: values are per cent of control; how it was run: as §1
[43] = test system: SNB-75; experiment: Growth inhibition of human SNB75 cells at 10 uM relative to control; settings: values are per cent of control; how it was run: as §2
[44] = test system: NCI-H522; experiment: Growth inhibition of human NCI-H522 cells at 10 uM relative to control; settings: values are per cent of control; how it was run: as §1
[45] = cells; settings: Homo sapiens, Cancer cell lines
[46] = test system: SN12C; experiment: Growth inhibition of human SN12C cells at 10 uM relative to control; settings: values are per cent of control; how it was run: as §1
[47] = test system: MOLT-4; experiment: Growth inhibition of human MOLT4 cells at 10 uM relative to control; settings: values are per cent of control; how it was run: as §1
[48] = test system: U-251; experiment: Growth inhibition of human U251 cells at 10 uM relative to control; settings: values are per cent of control; how it was run: as §2
[49] = test system: SF-295; experiment: Growth inhibition of human SF295 cells at 10 uM relative to control; settings: values are per cent of control; how it was run: as §1
[50] = test system: OVCAR-4; experiment: Growth inhibition of human OVCAR4 cells at 10 uM relative to control; settings: values are per cent of control; how it was run: as §1
[51] = test system: HCT-116; experiment: Growth inhibition of human HCT116 cells at 10 uM relative to control; settings: values are per cent of control; how it was run: as §1
[52] = test system: NCI-H460; experiment: Growth inhibition of human NCI-H460 cells at 10 uM relative to control; settings: values are per cent of control; how it was run: as §1
[53] = test system: NCI/ADR-RES; experiment: Growth inhibition of human NCI/ADR-RES cells at 10 uM relative to control; settings: values are per cent of control; how it was run: as §1
[54] = test system: K562; experiment: Growth inhibition of human K562 cells at 10 uM relative to control; settings: values are per cent of control; how it was run: as §1
[55] = test system: PC-3; experiment: Growth inhibition of human PC3 cells at 10 uM relative to control; settings: values are per cent of control; how it was run: as §1

In the case of `O=C(Cn1cc(C(=O)NO)nn1)c1ccccc1`, the growth, % of control at 10 µM [1] is reported as 108%, the growth, % of control at 10 µM [2] is reported as 90% and the growth, % of control at 10 µM [3] is reported as 112%. The growth, % of control at 10 µM [4] was 108%, the growth, % of control at 10 µM [5] was 108% and the growth, % of control at 10 µM [6] was 111%. The growth, % of control at 10 µM [7] was 87.6%, the growth, % of control at 10 µM [8] was 108% and the growth, % of control at 10 µM [9] was 95.9%. The growth, % of control at 10 µM [10] was 79.8%, the growth, % of control at 10 µM [11] was 110% and the growth, % of control at 10 µM [12] was 101%. The growth, % of control at 10 µM [13] was 84.1%, the growth, % of control at 10 µM [14] was 109% and the growth, % of control at 10 µM [15] was 95.9%. It also gave a growth, % of control at 10 µM [16] of 100%, a growth, % of control at 10 µM [17] of 92.1% and a growth, % of control at 10 µM [18] of 115%. It also gave a growth, % of control at 10 µM [19] of 146%, a growth, % of control at 10 µM [20] of 94.1% and a growth, % of control at 10 µM [21] of -26.8%. It also gave a growth, % of control at 10 µM [22] of 84.7%, a growth, % of control at 10 µM [23] of 110% and a growth, % of control at 10 µM [24] of 103%. For the same compound, the growth, % of control at 10 µM [25] was 136%, the growth, % of control at 10 µM [26] was 123% and the growth, % of control at 10 µM [27] was 107%. For the same compound, the growth, % of control at 10 µM [28] was 118%, the growth, % of control at 10 µM [29] was 94.8% and the growth, % of control at 10 µM [30] was 106%. It also gave a growth, % of control at 10 µM [31] of 118%, a growth, % of control at 10 µM [32] of 67.6% and a growth, % of control at 10 µM [33] of 135%. For the same compound, the growth, % of control at 10 µM [34] was 96.2%, the growth, % of control at 10 µM [35] was 105% and the growth, % of control at 10 µM [36] was 112%. For the same compound, the growth, % of control at 10 µM [37] was 113%, the growth, % of control at 10 µM [38] was 93.3% and the growth, % of control at 10 µM [39] was 104%. It also gave a growth, % of control at 10 µM [40] of 99.2%, a growth, % of control at 10 µM [41] of 102% and a growth, % of control at 10 µM [42] of 107%. The growth, % of control at 10 µM [43] was 117%, the growth, % of control at 10 µM [44] was 99.2% and the inhibition at 10 µM [45] was greater than 95%. The growth, % of control at 10 µM [46] was 97.7%, the growth, % of control at 10 µM [47] was 110% and the growth, % of control at 10 µM [48] was 96.9%. For the same compound, the growth, % of control at 10 µM [49] was 126%, the growth, % of control at 10 µM [50] was 112% and the growth, % of control at 10 µM [51] was 97.3%. It also gave a growth, % of control at 10 µM [52] of 120%, a growth, % of control at 10 µM [53] of 91.3% and a growth, % of control at 10 µM [54] of 85.1%. The growth, % of control at 10 µM [55] was 82.1%.
